# Bioassay records deposited in PubChem BioAssay by several laboratories.
# An excerpt weighted towards active compounds, which were near 3% of everything screened.
# Rad51 HR inh: Rad51 (human) homologous recombination inhibition. Q06609. hRad51 DNA strand exchange, fluorescence dequenching. inhibition, % at 10 µM. actives 0.085% (n = 200,000). AID 1385;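 active = inhibition above 40% at the single screening dose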;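 also: 0% = DMSO control wells and 100% = blanks with heterologous ssDNA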
#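 Material: hRad51 filaments on single-stranded DNA; Reagent: Donor/quencher-labelled 47-bp dsDNA substrate; Compound: 10 µM final, single point; Schedule: 37 °C 15-min filament assembly, 30-min compound preincubation, 15-min exchange; Technique: FRET fluorescence, excitation 485 nm, emission 520 nm; Benchmarks: control wells and blank wells on each plate.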
# ROMK primary: modulates human ROMK potassium channel activity. AID 1918. actives 2% (n = 130,000). P48048. B-score at 10 µM. Tet-inducible ROMK, thallium flux fluorescence; actives lie on both sides;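 active = signal ratio slope over the read window, or its plate-corrected B-score, at least 3 SD from the plate mean, either direction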;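 also: B-score of the F/F0 ratio slope over 7 to 12 s after thallium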
# PKD1 inh: PKD1 (human) kinase inhibition | Q15139 | PKD1 kinase fluorescence polarization assay | inhibition, % (no concentration beside the values) | actives 0.056% (n = 200,000) | AID 797; in the data active = inhibition above about 50%
# Target sequence (Q15139 whole entry, looked up): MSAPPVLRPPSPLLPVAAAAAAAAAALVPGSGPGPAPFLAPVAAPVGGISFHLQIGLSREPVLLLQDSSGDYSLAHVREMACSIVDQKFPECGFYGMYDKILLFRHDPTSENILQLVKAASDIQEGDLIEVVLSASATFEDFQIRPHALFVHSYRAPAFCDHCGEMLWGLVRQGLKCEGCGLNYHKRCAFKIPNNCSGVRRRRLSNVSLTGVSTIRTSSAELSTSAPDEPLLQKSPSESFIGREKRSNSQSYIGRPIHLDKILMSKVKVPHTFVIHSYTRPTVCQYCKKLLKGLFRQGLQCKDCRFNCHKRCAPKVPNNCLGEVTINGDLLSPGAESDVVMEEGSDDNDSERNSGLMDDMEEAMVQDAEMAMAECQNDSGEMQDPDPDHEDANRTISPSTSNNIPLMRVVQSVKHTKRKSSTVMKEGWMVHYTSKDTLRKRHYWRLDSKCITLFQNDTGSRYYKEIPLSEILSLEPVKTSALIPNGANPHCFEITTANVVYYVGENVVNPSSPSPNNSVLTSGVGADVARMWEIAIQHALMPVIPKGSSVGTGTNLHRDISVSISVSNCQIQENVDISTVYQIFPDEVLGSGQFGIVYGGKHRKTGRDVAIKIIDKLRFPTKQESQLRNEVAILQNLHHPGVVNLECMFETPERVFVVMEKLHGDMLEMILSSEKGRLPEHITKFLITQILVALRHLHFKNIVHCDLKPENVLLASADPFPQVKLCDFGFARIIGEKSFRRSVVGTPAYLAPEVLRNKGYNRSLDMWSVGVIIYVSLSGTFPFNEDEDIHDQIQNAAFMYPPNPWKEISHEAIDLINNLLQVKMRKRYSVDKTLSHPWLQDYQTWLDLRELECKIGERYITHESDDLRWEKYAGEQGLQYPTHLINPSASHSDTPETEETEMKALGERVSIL
# KCC2 mod: modulators of human KCC2 chloride dependent transport. Q9H2X9. KCC2 cells, thallium flux FluoZin-2 fluorescence. B-score of Tl+ flux slope (higher = more flux/activation; lower = inhibition) at 10 µM. actives 2.2% (n = 190,000);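 active = thallium flux slope and its plate-corrected score both differing from the plate sample mean at a set confidence after two filtering rounds, in either direction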;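 also: slope of fluorescence scaled to starting intensity during 10 to 20 s after thallium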
# KCC2 sec1: KCC2 (human) modulation, secondary assay. shares compounds with KCC2 mod. HEK293-KCC2, thallium flux, FluoZin2 fluorescence; stronger effect = higher value. normalised thallium flux (F/F0 slope) at 10 µM. actives 15% (n = 3,700);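 active = thallium flux slope above the same plate's solvent-only control mean plus 3 SD; inconclusive = the two replicate wells disagree; inactive = no significant difference from solvent-only control wells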
# KCC2 bumet counter: thallium flux persisting under bumetanide in KCC2 cells, counter-screen secondary assay. actives 49% (n = 3,700). shares compounds with KCC2 mod. normalized thallium flux at 10 µM. HEK293-KCC2 + bumetanide/ouabain, thallium flux FluoZin2; stronger effect = higher value;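 active = thallium entry rate above the same plate's blocked-transporter control wells by more than 3 SD; inconclusive = the two repeat wells disagree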;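 also: raw slope of fluorescence over initial fluorescence between 10 and 20 s after thallium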
# KCC2 sec2: confirmation of human KCC2 transport modulators. normalized thallium flux at 10 µM. shares compounds with KCC2 mod. HEK293-KCC2, thallium flux FluoZin2 fluorescence; actives lie on both sides; F/F0 rise rate, 10–20 s post-thallium. actives 23% (n = 3,700);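 active = thallium flux slope more than 3 SD above or below the plate's solvent-only control mean, mostly below; inconclusive = the two repeat wells disagreed; inactive = no significant shift from solvent-only controls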;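 also: raw slope with 0.1% DMSO as baseline and bumetanide as block control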
# HEK293 Tl flux: acts in parental HEK cells, KCC2 counter-screen | shares compounds with KCC2 mod | HEK293 parental cells, thallium flux FluoZin2, ouabain; baseline-ratio fluorescence slope, 10–20 s after thallium | thallium flux rate (normalised fluorescence) at 10 µM | actives 46% (n = 3,700) | AID 1716;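 active = thallium flux rate significantly above the same plate's solvent-only control wells, beyond their mean plus 3 SD; inconclusive = the two replicate wells gave conflicting results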
# KCC2 retest ouab: modulates human KCC2 on retest with ouabain | shares compounds with KCC2 mod | HEK293-KCC2, thallium flux FluoZin2 fluorescence; bidirectional: low = inhibitor, high = activator | raw Tl+ flux slope (below DMSO = inhibition, above = activation) at 10 µM | actives 48% (n = 3,700) | AID 1717;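 active = thallium flux slope beyond 3 SD from same-plate DMSO control mean in most replicates, usually higher, sometimes lower; inconclusive = repeat tests gave conflicting results; inactive = no significant difference from controls in most replicates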;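 also: slope of initial-normalized fluorescence between seconds 10 and 20 after thallium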
# HEK293 Tl flux2: counter-screen for KCC2 modulators: effect in parental HEK293 cells; shares compounds with KCC2 mod; thallium flux FluoZin-2 fluorescence slope; thallium flux slope at 10 µM; actives 33% (n = 3,700);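 active = thallium flux slope above the same plate's solvent-control mean plus 3 SD in both duplicate wells; inconclusive = duplicate wells that disagreed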;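 also: run without ouabain in cells lacking the KCC2 cotransporter; slope of fluorescence scaled to its starting value between 10 and 20 s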
# ROMK hit retest: human ROMK channel modulation, retest confirmation; actives 54% (n = 3,000); AID 1917; shares compounds with ROMK primary; normalized thallium flux (F/F0 slope) at 10 µM; ROMK thallium flux, fluorescence ratio; stronger effect = lower value;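 active = Flux at 10 µM at least 3 SD below or above vehicle control mean in one or both replicates; inconclusive = no clear call, values can overlap the other calls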
# Starred values were filed as active, the others as inactive; i = inactive; ? = inconclusive; nt = no result given.
SMILES,Rad51 HR inh,ROMK primary,PKD1 inh,KCC2 mod,KCC2 sec1,KCC2 bumet counter,KCC2 sec2,HEK293 Tl flux,KCC2 retest ouab,HEK293 Tl flux2,others
CCOc1ccc(N(C(C)C(=O)Nc2ccc(OC)cc2)S(C)(=O)=O)cc1 (stereo not given),1,nt,-5,-5*,0.015,0.0046,0.029,0.0073,0.015,0.011,
COc1ccccc1OCc1ccc(C(=O)N(C)C)o1,-2,nt,0,0.34,nt,nt,nt,nt,nt,nt,ROMK hit retest=0.084
Cc1ccc(C(C[N+](=O)[O-])c2c(C)[nH]n(-c3ccccc3)c2=O)cc1 (stereo not given),24,-2.3,-7,0.65,nt,nt,nt,nt,nt,nt,
CCN(CC)CCCNC(=O)CSc1nc(C)cc(C)n1,0,0.31,-7,nt,nt,nt,nt,nt,nt,nt,
CCC1=NN2C(=N)/C(=C\c3cccn3-c3cccc(Cl)c3)C(=O)N=C2S1,-7,1.9,-2,8.8*,0.017,0.05*,?,0.021*,0.026*,0.021*,
CN(Cc1ccccc1)C(=S)NC(=O)c1ccccc1,-6,1.2,1,65*,0.056*,0.16*,0.07*,0.085*,0.13*,0.036*,
Cc1sc2ncnc(SCC(=O)NC(=O)c3cccn3C)c2c1C,-8,0.14,-7,59*,0.039*,0.13*,0.045*,0.072*,0.072*,0.029*,
CCOC(=O)SC1=N/C(=C\c2ccc(N(C)C)cc2)C(=O)S1,2,nt,-9,19*,0.017*,0.021*,0.029,0.013*,0.028*,0.011*,
COc1cc(CN2CCN(c3cc(C)ccc3C)CC2)cc([N+](=O)[O-])c1O,6,nt,-8,-0.39,nt,nt,nt,nt,nt,nt,
CCNC(=S)N/N=C/c1cc(C)n(-c2ccc(Cl)cc2)c1C,0,3*,1,0.83,nt,nt,nt,nt,nt,nt,ROMK hit retest=0.084
COc1ccc(SCCC(=O)NCc2ccncc2)cc1,16,nt,nt,-0.2,nt,nt,nt,nt,nt,nt,
N#CCCN(Cc1cccnc1)C(=S)NC(=O)c1ccc(S(=O)(=O)N2CCCC2)cc1,-8,0.012,-5,0.29,nt,nt,nt,nt,nt,nt,
CC(C)CNC(=S)NC1CC2CCCC(C1)N2C1CCCCC1 (stereo not given),-3,-3.3,1,1.5,nt,nt,nt,nt,nt,nt,ROMK hit retest=0.054*
O=c1oc2ccc3ccccc3c2cc1-c1nnc(-c2ccccc2)o1,-15,-0.5,-6,-0.56,nt,nt,nt,nt,nt,nt,
COc1ccc(C(=O)NC(=S)N(C)Cc2ccccc2)cc1Br,2,0.15,-2,11*,0.0079,0.019*,0.037,0.022*,0.044*,0.016*,
CC(C)CCNC(=O)C(c1ccc(O)cc1)N(C(=O)C1COc2ccccc2O1)c1cccc(O)c1 (stereo not given),-5,-2.7*,1,-0.97,nt,nt,nt,nt,nt,nt,ROMK hit retest=0.055*
O=C(COc1ccc(Cl)cc1)Nc1nnc(-c2ccc3c(c2)CCCC3)o1,1,nt,3,6.2*,?,0.021*,0.037,?,0.032*,?,
CCCNC(=S)NC1CC2CCC(C1)N2Cc1ccccc1 (stereo not given),-4,nt,-6,-0.71,nt,nt,nt,nt,nt,nt,
CCN(C(=O)CN1CCOCC1)C1(C)C(=O)c2ccccc2C1=O,nt,1.1,1,0.32,nt,nt,nt,nt,nt,nt,
O=C(Cc1ccc([N+](=O)[O-])cc1)N1CCCCCC1,17,-0.94,1,0.21,nt,nt,nt,nt,nt,nt,
CC1=CC(C)(C)N(S(=O)(=O)c2ccc(C)cc2)c2ccccc21,-1,3.2*,-14,0.057,nt,nt,nt,nt,nt,nt,ROMK hit retest=0.086
CCCCNC(=O)C1CCN(S(=O)(=O)c2c(C)noc2/C=C\c2ccc(OC)cc2)CC1,-6,nt,16,0.87,nt,nt,nt,nt,nt,nt,ROMK hit retest=0.081
COc1cccc(-c2cc3nc4c(c(N5CCC6(CC5)OCCO6)n3n2)CCC4)c1,-7,-1.1,2,-1.1,nt,nt,nt,nt,nt,nt,
O=C(c1cc(COc2ccc(F)cc2Cl)on1)N1CCCC(OCc2cccnc2)C1 (stereo not given),-20,0.014,-6,nt,0.0067,0.0052,0.028,0.0071,0.014*,?,
O=C(Nc1cccnc1)c1cc(-c2ccccc2O)on1,-24,3*,nt,1.3,nt,nt,nt,nt,nt,nt,ROMK hit retest=?
SMILES,Rad51 HR inh,ROMK primary,PKD1 inh,KCC2 mod,KCC2 sec1,KCC2 bumet counter,KCC2 sec2,HEK293 Tl flux,KCC2 retest ouab,HEK293 Tl flux2,others
CN1/C(=C/C(=O)c2nc(S(C)(=O)=O)ncc2Cl)C(C)(C)c2ccccc21,-5,nt,-2,-7.2*,0.0061,?,0.022*,?,0.013*,0.01,
CCOC(=O)c1ccc2[nH]c3c(c2c1)CCCCC3=O,4,nt,7,1,nt,nt,nt,nt,nt,nt,ROMK hit retest=0.076
Cc1cc(C)n2c(SCC(=O)NC3CCCCC3)nnc2n1,-6,-0.92,-9,0.49,nt,nt,nt,nt,nt,nt,
COc1cc(/C=C2\SC(=S)N(NS(=O)(=O)c3ccc(C)cc3)C2=O)ccc1O,-106,nt,nt,-4.9*,0.0059,-0.0052*,0.018*,0.0044*,0.0057*,?,
COc1ccccc1CNC(=O)c1ccc(N2CCOCC2)c([N+](=O)[O-])c1,-1,0.43,-3,-1.3,nt,nt,nt,nt,nt,nt,
O=C(NC1CCCC1)C(c1ccc(F)cc1)N(Cc1ccc(F)cc1)C(=O)CCl (stereo not given),0,-1.4,-6,-0.19,nt,nt,nt,nt,nt,nt,
Cc1ccc(C2CC2C(=O)NNC(=S)Nc2cccc(Cl)c2)cc1 (stereo not given),-2,nt,-2,0.84,nt,nt,nt,nt,nt,nt,ROMK hit retest=?
N#Cc1c(-c2ccc(Cl)cc2)ccn2nc(C3CCCCC3)nc12,3,0.026,-9,0.5,nt,nt,nt,nt,nt,nt,
O=C(CCCn1c(=O)[nH]c2cc(Cl)ccc2c1=O)NCC1CCCO1 (stereo not given),nt,1.3,9,8.6*,0.01,0.0064,0.031,0.0069,0.021,?,
CCc1oc2ccccc2c1C(=O)c1cc(Br)c(O)c(Br)c1,9,4.6*,10,-1.6,0.0067,0.019*,0.022*,0.011*,?,?,ROMK hit retest=0.15*
Cc1cccc(N(C)S(=O)(=O)c2cccc3nsnc23)c1,4,nt,2,-0.68,nt,nt,nt,nt,nt,nt,
CCC(Sc1nc(C)cc(=O)[nH]1)C(=O)Nc1nc(-c2ccccc2)cs1 (stereo not given),2,nt,-7,-5.3*,0.0046,0.0055,0.021*,0.006*,0.012*,0.0097,
Fc1ccc(NC(=S)Nc2ccccc2N2CCOCC2)cc1Cl,-2,-0.28,-2,-0.3,nt,nt,nt,nt,nt,nt,
O=C(NC(C(=O)N/N=C/c1ccccn1)c1n[nH]c(=O)c2ccccc12)c1ccccc1 (stereo not given),-3,0.055,nt,0.076,nt,nt,nt,nt,nt,nt,
O=[N+]([O-])c1ccc2nc(/C=C/c3ccc(Cl)cc3)[nH]c2c1,1,nt,0,-4.5*,0.007,0.0052,0.029,0.0077,?,0.0099,
CCOC(=O)c1c(C)n(C)c2ccc(OC)c(NC(=O)CN3CCN(Cc4ccccc4)CC3)c12,nt,-3.2*,5,1.4,nt,nt,nt,nt,nt,nt,ROMK hit retest=0.068*
